According to ChEMBL document CHEMBL3994646, “Structure-based design and SAR development of 5,6-dihydroimidazolo[1,5-f]pteridine derivatives as novel Polo-like kinase-1 inhibitors” (Bioorg Med Chem Lett, 2017):

Tests used:
[1] = Clearance in rat; format: ADME; settings: in vivo
Summary of the method: (§1)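 Rats dosed at about 1.0 mg/kg IV in 30% β-cyclodextrin in 0.05 M MSA, pH 3, and about 5.0 mg/kg orally in 0.5% methylcellulose. Clearance from the IV arm; oral bioavailability from comparison of the two routes.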

[2] = target: T1, Cytochrome P450 2C8 (Homo sapiens, UniProt P10632); assay: Inhibition of CYP2C8 (unknown origin); format: ADME
T1 sequence (P10632 whole entry): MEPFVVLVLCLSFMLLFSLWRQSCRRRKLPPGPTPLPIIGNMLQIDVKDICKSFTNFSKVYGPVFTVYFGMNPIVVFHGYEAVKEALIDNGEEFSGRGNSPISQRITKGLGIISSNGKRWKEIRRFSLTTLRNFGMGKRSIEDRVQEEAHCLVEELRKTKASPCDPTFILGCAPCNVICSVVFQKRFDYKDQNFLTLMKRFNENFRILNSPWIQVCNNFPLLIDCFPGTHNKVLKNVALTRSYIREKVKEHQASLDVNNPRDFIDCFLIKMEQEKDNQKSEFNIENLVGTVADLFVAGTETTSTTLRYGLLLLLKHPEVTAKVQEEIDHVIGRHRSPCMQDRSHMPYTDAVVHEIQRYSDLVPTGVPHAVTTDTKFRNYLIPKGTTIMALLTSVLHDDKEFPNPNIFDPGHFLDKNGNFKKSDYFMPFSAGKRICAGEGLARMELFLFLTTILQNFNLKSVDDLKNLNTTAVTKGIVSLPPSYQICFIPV

[3] = Oral bioavailability in rat; format: ADME, organism-based; settings: in vivo; summary of the method: as §1
[4] = tested on: HT-29; assay: Antiproliferative activity against human HT-29 cells after 72 hrs by CellTiter-Glo assay; settings: HT-29, 72 h
[5] = target: Cytochrome P450 3A4 (Homo sapiens, UniProt P08684); assay: Inhibition of CYP3A4 (unknown origin); format: ADME
Sequence of Cytochrome P450 3A4 (P08684 whole entry): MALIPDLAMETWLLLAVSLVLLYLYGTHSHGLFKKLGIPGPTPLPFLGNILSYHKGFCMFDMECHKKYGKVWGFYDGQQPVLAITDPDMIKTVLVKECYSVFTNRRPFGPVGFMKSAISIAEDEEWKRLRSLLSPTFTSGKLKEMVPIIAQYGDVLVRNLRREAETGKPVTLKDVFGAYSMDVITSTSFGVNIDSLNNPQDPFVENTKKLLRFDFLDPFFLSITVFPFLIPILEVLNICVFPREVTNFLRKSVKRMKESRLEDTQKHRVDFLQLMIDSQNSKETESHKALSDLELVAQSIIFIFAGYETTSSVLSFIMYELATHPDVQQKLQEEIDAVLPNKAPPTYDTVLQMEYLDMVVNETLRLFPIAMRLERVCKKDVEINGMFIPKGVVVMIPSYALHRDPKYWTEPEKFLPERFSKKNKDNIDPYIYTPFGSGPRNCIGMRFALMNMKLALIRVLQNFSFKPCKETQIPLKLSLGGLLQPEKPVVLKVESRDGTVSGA

[6] = tested on: HT-29; assay: Antitumor activity against human HT-29 cells xenografted in mouse assessed as tumor growth inhibition at 45 mg/kg, iv 1/time/week x 1 cycle relative to control; format: functional
Summary of the method: (§2)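 Mice bearing HT-29 xenografts given 45 mg/kg IV once weekly for one cycle. Efficacy expressed as tumour T/C (%) versus control; tolerability as percent body weight loss.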

[7] = AUCextrapolated in mouse at 5 mg/kg, po; format: ADME, organism-based; settings: in vivo
Summary of the method: (§3)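 Female mice given 5 mg/kg orally. Oral exposure (Cmax, Tmax, T1/2, MRT, AUC0-t, extrapolated AUC) measured, and bioavailability taken relative to the 1 mg/kg IV arm.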

[8] = AUC (0 to t) in mouse at 5 mg/kg, po; format: ADME, organism-based; settings: in vivo; summary of the method: as §3
[9] = Oral bioavailability in mouse at 5 mg/kg; format: ADME, organism-based; settings: in vivo; summary of the method: as §3
[10] = tested on: Mus musculus; assay: Bioavailability in mouse at 5 mg/kg, po; settings: in vivo
[11] = Tmax in mouse at 5 mg/kg, po; format: ADME, organism-based; settings: in vivo; summary of the method: as §3
[12] = Mean residence time in mouse at 5 mg/kg, po; format: ADME, organism-based; settings: in vivo; summary of the method: as §3
[13] = tested on: Mus musculus; assay: Toxicity in mouse xenografted with human HT-29 cells assessed as body weight loss at 45 mg/kg, iv 1/time/week x 1 cycle relative to control; format: organism-based; settings: in vivo; summary of the method: as §2
[14] = Mean residence time in mouse at 1 mg/kg, iv; format: ADME, organism-based; settings: in vivo
Summary of the method: (§4)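 Female mice dosed intravenously at 1 mg/kg. Plasma concentration–time data used to derive Cmax, T1/2, MRT, AUC0-t, extrapolated AUC, clearance and steady-state volume of distribution.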

[15] = Cmax in mouse at 5 mg/kg, po; format: ADME, organism-based; parameters: dose 5 mg/kg, route oral; settings: in vivo; summary of the method: as §3
[16] = Cmax in mouse at 1 mg/kg, iv; format: ADME, organism-based; parameters: dose 1 mg/kg, route intravenous; settings: in vivo; summary of the method: as §4
[17] = Inhibition of CYP450 (unknown origin); format: ADME; settings: human
[18] = AUCextrapolated in mouse at 1 mg/kg, iv; format: ADME, organism-based; settings: in vivo; summary of the method: as §4
[19] = AUC (0 to t) in mouse at 1 mg/kg, iv; format: ADME, organism-based; settings: in vivo; summary of the method: as §4
[20] = Half life in mouse at 5 mg/kg, po; format: ADME, organism-based; settings: in vivo; summary of the method: as §3
[21] = Volume of distribution at steady state in mouse at 1 mg/kg, iv; format: ADME, organism-based; settings: in vivo, read-out: Vdss; summary of the method: as §4
[22] = Half life in mouse at 1 mg/kg, iv; format: ADME, organism-based; settings: in vivo; summary of the method: as §4
[23] = Clearance in mouse at 1 mg/kg, iv; format: ADME, organism-based; settings: in vivo; summary of the method: as §4
[24] = target: hERG (KCNH2) (Homo sapiens, UniProt Q12809); assay: Inhibition of human ERG at 10 uM relative to control
Sequence of hERG (KCNH2) (Q12809 whole entry): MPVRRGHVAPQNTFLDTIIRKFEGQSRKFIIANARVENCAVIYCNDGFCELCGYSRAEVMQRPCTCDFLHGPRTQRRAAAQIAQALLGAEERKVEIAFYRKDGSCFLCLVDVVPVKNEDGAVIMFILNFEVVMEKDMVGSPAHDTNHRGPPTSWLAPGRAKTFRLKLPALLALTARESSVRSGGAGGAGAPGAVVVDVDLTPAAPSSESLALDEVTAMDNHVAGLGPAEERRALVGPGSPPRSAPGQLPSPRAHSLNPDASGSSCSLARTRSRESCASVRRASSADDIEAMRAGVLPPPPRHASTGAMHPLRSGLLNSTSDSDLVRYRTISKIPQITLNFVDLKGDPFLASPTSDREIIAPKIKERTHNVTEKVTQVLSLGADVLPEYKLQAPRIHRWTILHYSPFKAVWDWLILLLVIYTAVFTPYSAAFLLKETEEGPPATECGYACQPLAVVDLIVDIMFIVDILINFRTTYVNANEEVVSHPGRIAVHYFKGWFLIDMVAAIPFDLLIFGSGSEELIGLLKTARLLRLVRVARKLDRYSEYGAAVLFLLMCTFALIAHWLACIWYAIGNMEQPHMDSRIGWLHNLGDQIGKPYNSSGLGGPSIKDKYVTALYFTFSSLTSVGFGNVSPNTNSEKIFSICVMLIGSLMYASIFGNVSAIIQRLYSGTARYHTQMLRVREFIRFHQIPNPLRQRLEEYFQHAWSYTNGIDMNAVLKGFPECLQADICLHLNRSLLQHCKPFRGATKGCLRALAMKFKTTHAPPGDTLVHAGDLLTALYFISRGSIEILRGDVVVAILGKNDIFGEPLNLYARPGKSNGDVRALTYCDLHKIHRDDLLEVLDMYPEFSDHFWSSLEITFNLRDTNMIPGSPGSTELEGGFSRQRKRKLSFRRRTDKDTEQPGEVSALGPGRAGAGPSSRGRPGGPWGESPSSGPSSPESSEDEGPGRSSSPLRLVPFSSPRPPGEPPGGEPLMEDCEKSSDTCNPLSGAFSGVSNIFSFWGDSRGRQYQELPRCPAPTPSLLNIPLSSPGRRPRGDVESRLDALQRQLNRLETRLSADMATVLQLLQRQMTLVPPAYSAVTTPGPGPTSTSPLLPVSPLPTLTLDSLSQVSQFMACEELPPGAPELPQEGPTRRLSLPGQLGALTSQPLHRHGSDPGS

CC[C@@H]1c2c(C#N)ncn2-c2cnc(Nc3cc(F)c(C(=O)NC4CCN(C)CC4)cc3OC)nc2N1C1CCCC1
clearance [1]: 28 mL/min/kg
IC50 [2]: < 10000 nM
bioavailability [3]: 49%
EC50 [4]: 1 nM
IC50 [5]: < 10000 nM

CCOC(=O)c1ncn2c1[C@@H](CC)N(C1CCCC1)c1nc(Nc3ccc(C(=O)NC4CCN(C)CC4)cc3OC)ncc1-2
EC50 [4]: 9 nM

CC[C@@H]1c2c(C(N)=O)ncn2-c2cnc(Nc3ccc(C(=O)NC4CCN(C)CC4)cc3OC)nc2N1C1CCCC1
EC50 [4]: 20 nM

CC[C@@H]1c2c(C#N)ncn2-c2cnc(Nc3ccc(C(=O)NC4CCN(C)CC4)cc3OC)nc2N1C1CCCC1
clearance [1]: 76 mL/min/kg
bioavailability [3]: 0%
EC50 [4]: 2.7 to 3 nM
IC50 [5]: < 10000 nM

CC[C@@H]1c2c(C#N)ncn2-c2cnc(Nc3cc(F)c(C(=O)N[C@H]4CC[C@H](N5CCN(CC6CC6)CC5)CC4)cc3OC)nc2N1C(C)C
T/C [6]: 54.6%
AUC [7]: 4590 ng·h/mL
AUC(0-t) [8]: 3900 ng·h/mL
bioavailability [9]: 101%
bioavailability [3]: 100%
F [10]: 100%
Tmax [11]: 4 h
EC50 [4]: 22 nM
MRT [12]: 13 h
Activity [13]: 5.5%
MRT [14]: 6.5 h
Cmax [15]: 354 ng/mL
Cmax [16]: 258 ng/mL
inhibition (INH) [17]: Not Active
AUC [18]: 1010 ng·h/mL
AUC(0-t) [19]: 713 ng·h/mL
half-life [20]: 8.5 h
Vd [21]: 8.9 L/kg
half-life [22]: 4.7 h
clearance [23]: 22.7 mL/min/kg

CC[C@@H]1c2c(C#N)ncn2-c2cnc(Nc3cc(F)c(C(=O)NC4CCN(C)CC4)cc3OC)nc2N1C1CCCCC1
IC50 [2]: < 10000 nM
EC50 [4]: 2 nM
IC50 [5]: < 10000 nM

CC[C@@H]1c2c(C(=O)O)ncn2-c2cnc(Nc3ccc(C(=O)NC4CCN(C)CC4)cc3OC)nc2N1C1CCCC1
EC50 [4]: 400 nM

CC[C@@H]1c2c(C#N)ncn2-c2cnc(Nc3cc(F)c(C(=O)NC4CN(C)C4)cc3OC)nc2N1C(C)C
EC50 [4]: 3 nM
inhibition (INH) [17]: Not Active

CCNC(=O)c1ncn2c1[C@@H](CC)N(C1CCCC1)c1nc(Nc3ccc(C(=O)NC4CCN(C)CC4)cc3OC)ncc1-2
EC50 [4]: 100 nM

CC[C@@H]1c2c(C(=O)N(C)O)ncn2-c2cnc(Nc3ccc(C(=O)NC4CCN(C)CC4)cc3OC)nc2N1C1CCCC1
EC50 [4]: 60 nM

CC[C@@H]1c2c(C#N)ncn2-c2cnc(Nc3ccc(C(=O)NC4CCN(C)CC4)cc3OC)nc2N1C(C)C
bioavailability [3]: 0.5%
EC50 [4]: 6 nM
inhibition (INH) [17]: Not Active

CC[C@@H]1c2c(CO)ncn2-c2cnc(Nc3ccc(C(=O)NC4CCN(C)CC4)cc3OC)nc2N1C1CCCC1
EC50 [4]: 30 nM

CC[C@@H]1c2c(C#N)ncn2-c2cnc(Nc3cc(F)c(C(=O)NC4CCN(CC)CC4)cc3OC)nc2N1C(C)C
inhibition at 10 µM [24]: 37%
EC50 [4]: 3 nM
inhibition (INH) [17]: Not Active

CC[C@@H]1c2c(C#N)ncn2-c2cnc(Nc3cc(F)c(C(=O)NC4CCN(C)CC4)cc3OC)nc2N1C(C)C
bioavailability [3]: 47%
EC50 [4]: 4 nM
inhibition (INH) [17]: Not Active
